Data on 29 molecules can be found in PubChem BioAssay AID504382 (The Scripps Research Institute Molecular Screening Center, 2011).

The campaign covered roughly 2,500 compounds. About 460 (18%) were called active.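 Rule for the calls: active = mean activation above a cutoff of low control average plus 3 SD from the earlier screen (cut at about 12% in these data); inactive = the rest.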 Not all results are given here.

The nature of the assay: compound fluorescence interference without thin filaments, confirmation, artefact control for cardiac RTF calcium sensitizer project, biochemical (AID 504382). The note with it: IANBD fluorescence interference counterscreen, buffer, EC20 Ca2+; at 7.2 µM; stronger effect = higher value; scaled: EC20 calcium 0, EC100 calcium 100. The method, boiled down:
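timing = compound incubation 15 min at 25 °C before fluorescence reading | technique = fluorescence at 480 nm excitation, 540 nm emission | evaluation = interference relative to controls | replication = triplicate wells per compound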
On the technique in general: A counterscreen serves to expose hits that act by an unwanted route or on another target.
Consider `COc1ccc(NC(=O)CCN2CCCC2)c(OC)c1`, for which the fluorescence artifact activation is 27.4% (active).
Regarding `CC(=O)c1nnn(-c2cccc(C#N)c2)c1C`, the fluorescence artifact activation was 0.2% (inactive).
In the case of `c1ccc(CCC2=NCCn3cccc32)cc1`, the fluorescence artifact activation was 4.53% (inactive).
As for `COc1ccc(NC(=O)CNS(=O)(=O)c2cccs2)cc1`, the figure is -0.02% (inactive); as for `O=C(COC(=O)C1(c2ccccc2F)CCCC1)Nc1ncc(C(F)(F)F)cc1Cl`, -0.01% (inactive).
In the case of `CC(C)N1CC=C2C(C#N)=C(N)C(C#N)(C#N)C(c3ccccc3)C2C1` (centres undefined), the fluorescence artifact activation is 0.48% (inactive).
The same measure for `CCN(CC)c1ccc(/C=C(/C#N)C(=O)NC(C)C)o1`: 0.06% (inactive).
As for `C=COc1ccc(N2C(=O)c3ccccc3OC2C)cc1` (centres undefined), the figure is 2.14% (inactive).
As to `COC(=O)CN(c1cc(OC)ccc1OC)S(=O)(=O)c1ccc(OC)c(OC)c1`, the fluorescence artifact activation is 0.04% (inactive).
Consider `C/C(O)=c1/ccc2cccc3nc(C)nc1c23`, for which the fluorescence artifact activation is 13.3% (active).
As for `Cc1ccc(NC(=O)CN(C)C(=O)COC(=O)COc2ccc(C#N)cc2)cc1`, the figure is 0.42% (inactive); as for `CN(C)c1ccc(C=C2SC(=S)NC2=O)cc1`, 0.13% (inactive); as for `COc1ccc(CCNC(=O)COC(=O)c2cc(=O)[nH]c3ccccc23)cc1`, 15.4% (active).
As for `Fc1ccc(-c2nc3ccncc3[nH]2)cc1`, the figure is 1.25% (inactive); as for `O=C(NC1CCCCC1)C(c1ccc(F)cc1)N(Cc1ccccc1)C(=O)CN1C(=O)c2ccccc2S1(=O)=O` (centres undefined), 27.8% (active).
In the case of `COc1cccc(C2CC(c3ccccc3)n3ncnc3N2)c1` (centres undefined), the fluorescence artifact activation is 7.41% (inactive).
For `CCOC(=O)C(C(=O)Nc1cccc(C)n1)C1CCCCC1` (centres undefined), the fluorescence artifact activation was -0.06% (inactive).
As for `C=CCn1c(C)c(C(C)=O)c(N2CCN(c3ccccc3)CC2)nc1=S`, the figure is 28.9% (active); as for `COc1ccc(/C=N/NC(=O)Cn2c(Cc3ccc(OC)c(OC)c3)nc3ccccc32)cc1`, 1.63% (inactive).
As for `O=C(Cn1c(C(F)(F)F)nc2ccccc21)NCCN1CCCC1`, the figure is 0.11% (inactive); as for `COc1cccc2c1C(=O)c1c(O)c3c(c(O)c1C2=O)C[C@](O)(C(C)=O)C[C@H]3O[C@@H]1C[C@@H](N)[C@@H](O)[C@@H](C)O1`, -0.05% (inactive); as for `COc1ccc(CN2CCC(C(=O)N3CCN(c4ccccc4F)CC3)CC2)cc1OC`, 0.36% (inactive).
In the case of `COc1ccc(C(=O)c2ccsc2N)cc1`, the fluorescence artifact activation was 3.39% (inactive).
Regarding `CCn1cc(C(=O)NCCC(=O)NCCO)c(=O)c2cc3c(cc21)OCO3`, the fluorescence artifact activation was 9.79% (inactive).
The same measure for `COc1ccc(Nc2cccc3ccccc23)cc1`: 53.2% (active); for `CCCCCCC(=O)N/N=C/c1ccco1`: 0.06% (inactive); for `O=S(=O)([N-]c1nc2ccccc2nc1-[n+]1ccc(-c2ccncc2)cc1)c1ccccc1`: 0.08% (inactive).
As to `CN1/C(=C\C(=O)c2ccco2)C(C)(C)c2ccccc21`, the fluorescence artifact activation is -0.02% (inactive).
As for `CC(=O)Nc1cc(C(=O)NCc2ccco2)ccc1Sc1ccc(F)cc1`, the figure is 18.1% (active).
